In ChEMBL document CHEMBL1136924 (J Med Chem, 2009) one finds Ki and pD2 data, which are given here for two molecules.

Active and inactive are the calls of the source. The rule behind the calls is not given here.

Assay [1] has as its target T1, Alpha-2A adrenergic receptor (Rattus norvegicus, UniProt P22909).
T1 sequence (P22909 whole entry): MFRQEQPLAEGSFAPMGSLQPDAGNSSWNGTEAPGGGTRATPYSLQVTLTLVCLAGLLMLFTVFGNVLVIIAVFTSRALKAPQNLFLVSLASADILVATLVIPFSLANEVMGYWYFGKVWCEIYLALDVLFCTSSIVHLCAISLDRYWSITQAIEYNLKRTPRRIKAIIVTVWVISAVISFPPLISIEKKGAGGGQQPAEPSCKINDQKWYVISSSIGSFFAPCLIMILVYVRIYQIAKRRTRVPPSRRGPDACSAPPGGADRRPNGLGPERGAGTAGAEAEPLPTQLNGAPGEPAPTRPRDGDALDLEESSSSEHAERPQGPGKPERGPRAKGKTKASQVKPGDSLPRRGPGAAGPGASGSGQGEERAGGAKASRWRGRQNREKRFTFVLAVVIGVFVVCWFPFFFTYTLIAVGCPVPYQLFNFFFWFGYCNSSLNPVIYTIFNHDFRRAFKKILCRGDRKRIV
The assay is described as follows: Displacement of [3H]RX821002 from adrenergic alpha2 receptor in rat cortex.

Assay [2] addresses Muscarinic acetylcholine receptor. The assay is described as follows: Displacement of [3H]QNB from muscarinic receptor in rat cortex. Background: Loss of bound radioactivity is the signal in a displacement assay; it reports binding, not function.
Assay [3] has as its target T2, Adrenergic receptor alpha-1 (Rattus norvegicus, UniProt P15823+P23944+P43140).
T2 sequence (P15823 whole entry): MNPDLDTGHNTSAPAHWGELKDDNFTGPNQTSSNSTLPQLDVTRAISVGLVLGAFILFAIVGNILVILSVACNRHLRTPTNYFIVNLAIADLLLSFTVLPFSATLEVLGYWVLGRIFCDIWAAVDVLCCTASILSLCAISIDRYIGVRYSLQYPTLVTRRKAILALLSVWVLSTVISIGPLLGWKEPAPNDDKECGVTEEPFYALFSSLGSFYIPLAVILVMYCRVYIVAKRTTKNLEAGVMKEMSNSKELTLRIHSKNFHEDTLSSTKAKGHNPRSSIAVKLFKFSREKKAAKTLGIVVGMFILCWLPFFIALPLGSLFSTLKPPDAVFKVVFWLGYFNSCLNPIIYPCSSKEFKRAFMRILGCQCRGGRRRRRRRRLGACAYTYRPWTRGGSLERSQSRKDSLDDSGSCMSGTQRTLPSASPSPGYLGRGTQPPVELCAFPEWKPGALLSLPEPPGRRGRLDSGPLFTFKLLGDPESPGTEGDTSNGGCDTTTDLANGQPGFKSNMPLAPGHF
T2 sequence (P23944 whole entry): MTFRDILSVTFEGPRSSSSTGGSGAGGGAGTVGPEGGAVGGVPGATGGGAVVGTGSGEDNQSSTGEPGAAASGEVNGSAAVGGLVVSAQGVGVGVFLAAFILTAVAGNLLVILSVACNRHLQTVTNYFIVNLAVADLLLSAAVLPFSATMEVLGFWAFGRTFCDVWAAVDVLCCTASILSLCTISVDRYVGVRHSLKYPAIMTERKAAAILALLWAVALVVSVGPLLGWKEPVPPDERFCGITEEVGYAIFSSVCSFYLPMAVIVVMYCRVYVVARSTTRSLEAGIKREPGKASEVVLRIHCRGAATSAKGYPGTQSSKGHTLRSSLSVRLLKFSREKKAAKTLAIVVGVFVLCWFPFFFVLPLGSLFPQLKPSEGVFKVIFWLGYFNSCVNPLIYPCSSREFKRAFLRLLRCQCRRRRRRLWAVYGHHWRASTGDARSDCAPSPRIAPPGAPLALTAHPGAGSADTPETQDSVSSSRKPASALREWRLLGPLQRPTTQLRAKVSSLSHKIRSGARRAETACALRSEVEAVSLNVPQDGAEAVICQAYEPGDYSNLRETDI
T2 sequence (P43140 whole entry): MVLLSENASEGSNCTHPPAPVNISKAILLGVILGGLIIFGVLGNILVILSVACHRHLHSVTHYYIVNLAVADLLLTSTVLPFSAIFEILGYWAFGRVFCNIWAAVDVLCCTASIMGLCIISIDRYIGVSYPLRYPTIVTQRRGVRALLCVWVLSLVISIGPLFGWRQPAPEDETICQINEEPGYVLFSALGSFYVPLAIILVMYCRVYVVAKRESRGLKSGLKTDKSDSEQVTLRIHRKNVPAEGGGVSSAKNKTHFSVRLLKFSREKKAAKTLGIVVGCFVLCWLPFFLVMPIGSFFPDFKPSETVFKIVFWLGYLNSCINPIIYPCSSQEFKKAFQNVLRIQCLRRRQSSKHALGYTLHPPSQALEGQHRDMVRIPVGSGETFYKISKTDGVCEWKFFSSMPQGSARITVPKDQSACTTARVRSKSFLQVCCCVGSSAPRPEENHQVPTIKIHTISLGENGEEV
The experiment in a line: Displacement of [3H]prazosin from adrenergic alpha1 receptor in rat cortex.

In assay [4] the target is D(1A) dopamine receptor (Rattus norvegicus, UniProt P18901). The experiment in a line: Displacement of [3H]SCH-23390 from dopamine D1 receptor in rat striatum.
Chain of D(1A) dopamine receptor (P18901 whole entry): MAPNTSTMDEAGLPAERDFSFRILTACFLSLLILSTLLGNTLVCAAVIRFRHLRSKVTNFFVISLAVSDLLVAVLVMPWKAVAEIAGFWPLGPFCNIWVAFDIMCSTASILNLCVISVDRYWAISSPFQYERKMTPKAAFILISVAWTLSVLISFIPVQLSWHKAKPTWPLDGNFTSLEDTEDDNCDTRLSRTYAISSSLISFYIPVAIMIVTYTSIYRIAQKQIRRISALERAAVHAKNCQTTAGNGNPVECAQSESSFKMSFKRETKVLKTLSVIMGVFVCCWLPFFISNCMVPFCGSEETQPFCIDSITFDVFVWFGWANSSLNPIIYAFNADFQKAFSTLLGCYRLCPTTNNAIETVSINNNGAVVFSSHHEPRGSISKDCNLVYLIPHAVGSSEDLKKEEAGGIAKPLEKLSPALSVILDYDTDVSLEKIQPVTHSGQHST
Assay [5] deals with D(2) dopamine receptor (Rattus norvegicus, UniProt P61169). The assay is described as follows: Displacement of [3H]spiperone from dopamine D2 receptor in rat striatum.
Chain of D(2) dopamine receptor (P61169 whole entry): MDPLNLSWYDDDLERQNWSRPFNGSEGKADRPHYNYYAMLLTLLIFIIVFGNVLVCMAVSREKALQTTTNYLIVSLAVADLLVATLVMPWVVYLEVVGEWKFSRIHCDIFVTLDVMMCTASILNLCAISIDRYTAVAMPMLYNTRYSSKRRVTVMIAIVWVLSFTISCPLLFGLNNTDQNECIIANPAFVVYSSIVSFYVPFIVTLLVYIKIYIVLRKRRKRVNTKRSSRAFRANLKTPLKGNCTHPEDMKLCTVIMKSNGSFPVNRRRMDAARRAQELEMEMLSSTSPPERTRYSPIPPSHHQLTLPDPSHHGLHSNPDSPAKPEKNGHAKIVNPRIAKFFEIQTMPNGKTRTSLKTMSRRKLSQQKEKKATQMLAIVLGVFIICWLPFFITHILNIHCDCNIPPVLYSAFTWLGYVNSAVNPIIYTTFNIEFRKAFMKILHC
For assay [6], the target named is T3, 5-hydroxytryptamine receptor 3A (Cavia porcellus) (UniProt O70212).
T3 sequence (whole entry): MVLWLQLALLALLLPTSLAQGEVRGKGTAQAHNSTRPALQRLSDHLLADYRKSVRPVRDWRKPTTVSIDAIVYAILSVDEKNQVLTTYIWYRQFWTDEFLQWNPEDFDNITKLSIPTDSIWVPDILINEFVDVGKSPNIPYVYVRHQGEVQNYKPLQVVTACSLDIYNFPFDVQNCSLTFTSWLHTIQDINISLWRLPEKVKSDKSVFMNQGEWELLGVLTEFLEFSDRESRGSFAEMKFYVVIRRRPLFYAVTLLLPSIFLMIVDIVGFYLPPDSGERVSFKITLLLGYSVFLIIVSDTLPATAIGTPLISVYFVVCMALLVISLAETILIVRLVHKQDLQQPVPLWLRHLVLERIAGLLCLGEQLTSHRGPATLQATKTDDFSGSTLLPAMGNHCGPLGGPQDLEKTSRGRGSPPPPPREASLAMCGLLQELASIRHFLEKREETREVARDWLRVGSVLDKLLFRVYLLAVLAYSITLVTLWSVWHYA
The experiment in a line: Agonist activity at 5HT3 receptor in guinea pig thoracic aorta assessed as positive contractility potency at 100 uM. Format: functional, tissue-based. A digest of the protocol: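 Guinea pig aortic helicoidal strips in PSS at 35 °C, aerated, under 1 g resting force, washed every 20 min for 1 h. Compounds added cumulatively 0.1-100 µM (DMSO vehicle); isometric contraction recorded.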

The target in assay [7] is 5-hydroxytryptamine receptor 4 (Cavia porcellus, UniProt O70528). The assay is described as follows: Displacement of [3H]GR-113808 from 5HT4 receptor in guinea pig striatum.
Chain of 5-hydroxytryptamine receptor 4 (O70528 whole entry): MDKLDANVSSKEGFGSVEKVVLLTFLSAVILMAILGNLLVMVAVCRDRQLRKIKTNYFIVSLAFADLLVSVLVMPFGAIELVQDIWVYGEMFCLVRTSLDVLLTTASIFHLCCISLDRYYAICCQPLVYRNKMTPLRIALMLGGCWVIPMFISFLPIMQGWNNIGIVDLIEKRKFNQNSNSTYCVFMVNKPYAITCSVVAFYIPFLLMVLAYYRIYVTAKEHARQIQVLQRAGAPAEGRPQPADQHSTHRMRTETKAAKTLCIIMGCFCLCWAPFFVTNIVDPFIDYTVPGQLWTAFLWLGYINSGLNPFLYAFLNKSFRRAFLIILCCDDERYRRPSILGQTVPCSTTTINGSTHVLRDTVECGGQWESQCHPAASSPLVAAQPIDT

As usually defined, the Ki is the dissociation constant of the complex between target and ligand, obtained from inhibition or displacement.

Turning to `N/C(CN1CCN(c2nc3cc(F)ccc3n3cccc23)CC1)=N\O`, the Ki in assay [1], in assay [2], in assay [3], in assay [4], in assay [5] and in assay [7] was > 10 µM throughout. For the same molecule, the pD2 entry in assay [6] was “inactive”.

In the case of `N[C@@H](CN1CCN(c2nc3cc(F)ccc3n3cccc23)CC1)C(=O)O`, the Ki in assay [1], in assay [2], in assay [3], in assay [4], in assay [5] and in assay [7] was > 10 µM in each case. The pD2 result in assay [6] was “inactive”.
